pIC50: −log10 of the molar value. Activity calls are given as the source filed them. The rule behind the calls is not given here.
Legend:
MCF7 [1] = test: Cytotoxicity against human MCF7 cells after 72 hrs by MTT assay; format: functional, cell-based; settings: for pIC50: MCF7, 72 h
Method in brief: (§1)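 MTT viability assay after 72 h incubation; IC50 reported as mean ± error from viability curves.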

MG-63 [2] = test: Cytotoxicity against human MG63 cells after 72 hrs by MTT assay; format: functional, cell-based; settings: for pIC50: MG-63, 72 h; method in brief: as §1
HT-29 [3] = test: Cytotoxicity against human HT-29 cells after 72 hrs by MTT assay; format: functional, cell-based; settings: for pIC50: HT-29, 72 h; method in brief: as §1
MCF7 [4] = test: Cytotoxicity against human MCF7 cells after 24 hrs by annexin-V-FITC/propidium iodide staining based flow cytometric method; format: functional, cell-based; settings: MCF7, 24 h
Method in brief: (§2)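 Flow cytometric cytotoxicity measured after 24 h exposure; IC50 derived. Viability was also plotted against drug concentrations from 0.1 to 100 µM over 24 h in HT-29, MCF-7 and MG-63.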

MG-63 [5] = test: Cytotoxicity against human MG63 cells after 24 hrs by annexin-V-FITC/propidium iodide staining based flow cytometric method; format: functional, cell-based; settings: MG-63, 24 h; method in brief: as §2
HT-29 [6] = test: Cytotoxicity against human HT-29 cells after 24 hrs by annexin-V-FITC/propidium iodide staining based flow cytometric method; format: functional, cell-based; settings: HT-29, 24 h; method in brief: as §2
MG-63 [7] = test: Induction of apoptosis in human MG63 cells assessed as viable cells at 1 uM after 24 hrs by annexin-V-FITC/propidium iodide staining based flow cytometric analysis (reference value: 89.58%); format: functional; settings: MG-63, 24 h, read-out: Activity
MG-63 [8] = test: Induction of apoptosis in human MG63 cells assessed as total apoptotic cells at 1 uM after 24 hrs by annexin-V-FITC/propidium iodide staining based flow cytometric analysis (reference value: 10.42%); format: functional
MG-63 [9] = test: Cell cycle arrest in human MG63 cells assessed as increase in accumulation at G2/M phase at 1 uM after 24 hrs by propidium iodide staining based flow cytometric analysis relative to control; format: functional
Method in brief: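 MG-63 cells incubated 24 h with compound at 1 µM alongside vehicle control (DMSO, <0.001%); DNA content measured by fluorescence flow cytometry, giving percentages of cells in G0/G1, S and G2/M; significance versus control tested at p < 0.001.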

MG-63 [10] = test: Induction of apoptosis in human MG63 cells assessed as increase in early apoptotic cells at 1 uM after 24 hrs by annexin-V-FITC/propidium iodide staining based flow cytometric analysis; format: functional, cell-based
Method in brief: (§3)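 Apoptosis was assessed in MG-63 cells treated for 24 h at 1 µM, alongside a DMSO vehicle control (<0.001%). Cells were stained with annexin V and PI and analysed by flow cytometry. Populations were classed as early apoptotic (annexin+/PI-), late apoptotic/dead (annexin+/PI+) or living (annexin-/PI-). Total annexin+ percentage and the PI-/PI+ ratio were reported.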

MG-63 [11] = test: Induction of apoptosis in human MG63 cells assessed as increase in late apoptotic cells at 1 uM after 24 hrs by annexin-V-FITC/propidium iodide staining based flow cytometric analysis; format: functional, cell-based; method in brief: as §3
MG-63 [12] = test: Cell cycle arrest in human MG63 cells assessed as reduction in accumulation at G0/G1-phase at 1 uM after 24 hrs by propidium iodide staining based flow cytometric analysis relative to control; format: functional; parameters: scale not given: the % may be the effect or the level left
Method in brief: (§4)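 MG-63 osteosarcoma cells exposed to test agent at 1 µM for 24 h, with a DMSO vehicle control (<0.001%). DNA content was measured by fluorescence flow cytometry, and cells were assigned to G0/G1, S and G2/M phases as percentage of the population. Significance versus control was tested at p < 0.001.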

MG-63 [13] = test: Cell cycle arrest in human MG63 cells assessed as reduction in accumulation at S-phase at 1 uM after 24 hrs by propidium iodide staining based flow cytometric analysis relative to control; format: functional; parameters: scale not given: the % may be the effect or the level left; method in brief: as §4

| Structure (SMILES) | Activity (MCF7 [1]) | Activity (MG-63 [2]) | Activity (HT-29 [3]) | pIC50 (MCF7 [1]) | pIC50 (MG-63 [2]) | pIC50 (HT-29 [3]) | pIC50 (MCF7 [4]) | pIC50 (MG-63 [5]) | pIC50 (HT-29 [6]) | viability at 1 µM (MG-63 [7]) [%] | Activity (MG-63 [8]) [%] | Activity (MG-63 [9]) | Activity (MG-63 [10]) | Activity (MG-63 [11]) | fold change (FC) (MG-63 [9]) | Activity (MG-63 [12]) [%] | Activity (MG-63 [13]) [%] |
| --- | --- | --- | --- | --- | --- | --- | --- | --- | --- | --- | --- | --- | --- | --- | --- | --- | --- |
| C=C1CCC2[C@](C)(CCC[C@]2(C)C(=O)OCCCCCCBr)[C@H]1CCc1ccc2c(OC(C)=O)ccc(OC(C)=O)c2c1 (stereo partly drawn) | Active | Active | Active |  |  |  |  |  |  |  |  |  |  |  |  |  |  |
| C=C1CCC2[C@](C)(CCC[C@]2(C)C(=O)OCc2ccc(CBr)cc2)[C@H]1CCc1ccc2c(OC(C)=O)ccc(OC(C)=O)c2c1 (stereo partly drawn) | Active | Active | Active |  |  |  |  |  |  |  |  |  |  |  |  |  |  |
| C=C1CCC2[C@](C)(CCC[C@]2(C)C(=O)OCCCCCCOC(=O)[C@@H]2C(C=O)=Cc3cc4c(cc3[C@H]2c2cc(OC)c(OC)c(OC)c2)OCO4)[C@H]1CCc1ccc2c(OC(C)=O)ccc(OC(C)=O)c2c1 (stereo partly drawn) |  |  |  | 6.00 | 5.69 | 5.72 | < 4.00 | 4.35 | 4.24 | 88.8 | 11.24 |  |  |  |  |  |  |
| C=C1CCC2[C@](C)(CCC[C@]2(C)C(=O)OCCCBr)[C@H]1CCc1ccc2c(OC(C)=O)ccc(OC(C)=O)c2c1 (stereo partly drawn) | Active | Active | Active |  |  |  |  |  |  |  |  |  |  |  |  |  |  |
| C=C1CCC2[C@](C)(CCC[C@]2(C)C(=O)OCCCOC(=O)[C@@H]2C(C=O)=Cc3cc4c(cc3[C@H]2c2cc(OC)c(OC)c(OC)c2)OCO4)[C@H]1CCc1ccc2c(OC(C)=O)ccc(OC(C)=O)c2c1 (stereo partly drawn) |  |  |  | 5.66 | 5.65 | 5.82 | < 4.00 | 4.24 | < 4.00 | 75 | 25.03 | Active |  |  |  |  |  |
| C=C1CCC2[C@](C)(CCC[C@]2(C)C(=O)OCc2ccc(COC(=O)[C@@H]3C(C=O)=Cc4cc5c(cc4[C@H]3c3cc(OC)c(OC)c(OC)c3)OCO5)cc2)[C@H]1CCc1ccc2c(OC(C)=O)ccc(OC(C)=O)c2c1 (stereo partly drawn) |  |  |  | 5.99 | 6.82 | 5.84 | < 4.00 | 6.30 | < 4.00 | 10 | 89.96 |  | Active | Active | 5 | 100 | 100 |
| COc1cc([C@@H]2c3cc4c(cc3[C@H](O)[C@H]3COC(=O)[C@H]23)OCO4)cc(OC)c1OC [PODOFILOX] |  |  |  | 7.55 | 8.15 | 7.18 | < 4.00 | 4.74 | < 4.00 | 51.4 | 48.56 | Active |  |  |  |  |  |
| COC(=O)[C@@H]1C(C=O)=Cc2cc3c(cc2[C@H]1c1cc(OC)c(OC)c(OC)c1)OCO3 [PODOPHYLLIC ALDEHYDE] |  |  |  | 6.32 | 7.22 | 7.54 | < 4.00 | 5.91 | < 4.00 | 51.9 | 48.08 | Active | Active | Active |  | 100 | 100 |
| C=C1CCC2[C@](C)(CCC[C@]2(C)C(=O)OC)[C@H]1CCc1ccc2c(OC(C)=O)ccc(OC(C)=O)c2c1 (stereo partly drawn) |  |  |  | 7.82 | 6.39 | 7.74 | 4.52 | 5.94 | 5.25 |  |  | Active |  |  |  |  |  |

Reference: ChEMBL document CHEMBL4251735, “New Hybrids Derived from Podophyllic Aldehyde and Diterpenylhydroquinones with Selectivity toward Osteosarcoma Cells” (ACS Med Chem Lett, 2018)
